A selection: hits, their analogues and other compounds. The true share with any hit is near 6.4%.
MPTP block = inhibitors of mitochondrial permeability transition pore. isolated mouse mitochondria, Ca2+ swelling absorbance, 30 min. inhibition, % at 10 µM. 360,000 tested, 1.4% active. AID 602449;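 active means inhibition of 50% or more, scaled per plate between neutral and stimulator controls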;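 further: 0% = DMSO wells given calcium and 100% = 1 mM EGTA wells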
GRIN3A LBD mod = modulates the human NR3A ligand-binding domain. NR3A LBD differential scanning fluorimetry, Tm shift; 0% = protein alone, 100% = glycine-bound protein. Tm shift relative to glycine control, % at 25 µM. 340,000 tested, 2.5% active;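 active means melting temperature shift of at least 10% of the positive control shift, at one fixed dose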
CHOP inh = CHOP inhibition in unfolded protein response. 220,000 tested, 3.8% active. AID 2732. CHO-K1 CHOP-promoter luciferase, tunicamycin-induced, 15-18 h. inhibition, % at 10 µM;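 active means compounds that reduced the stress-induced luciferase reporter signal by more than about 70% of percent inhibition, limit read from the data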;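 further: 0% = tunicamycin plus vehicle and 100% = wells without tunicamycin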
Tb MetRS inh = blocks T. brucei methionyl-tRNA synthetase activity; purified T. brucei MetRS, ATP depletion, Kinase-Glo luminescence; AID 624268; inhibition, % at 11.9 µM; 360,000 tested, 0.4% active;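 active means inhibition above a per-plate cutoff of the control wells' mean inhibition plus 3 SD, cut at about 5.5% in these data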;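 further: 0% = DMSO wells median and 100% = median of wells with control inhibitor compound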
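Material: T. brucei methionyl-tRNA synthetase, purified; reagent: substrates ATP, L-methionine and bulk Escherichia coli tRNA; dosing: 11.9 µM single point; timing: 15 min plus 2 h at 25 °C; detection: luminescence of leftover ATP; evaluation: % inhibition; control set: DMSO-only wells as low control; replicates: singlicate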
EBV gp42 block = inhibitors of Epstein-Barr virus glycoprotein 42. 220,000 tested, 0.42% active. Fluorescence polarization binding assay, mP read-out. inhibition, % (tested at 21.74 µM). AID 1085. Q1HVG2; in the data active means inhibition above about 50%
Target sequence (Q1HVG2 whole entry, looked up): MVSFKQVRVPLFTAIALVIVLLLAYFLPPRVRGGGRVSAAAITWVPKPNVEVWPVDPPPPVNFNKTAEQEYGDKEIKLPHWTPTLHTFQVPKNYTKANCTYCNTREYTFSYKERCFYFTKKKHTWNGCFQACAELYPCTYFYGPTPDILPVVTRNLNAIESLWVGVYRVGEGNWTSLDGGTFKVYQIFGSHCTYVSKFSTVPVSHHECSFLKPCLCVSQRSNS
WT yeast gro inh = growth inhibition of WT yeast, mitochondrial fusion screen; mitochondrial fusion phenotypic screen, WT strain; inhibition, % at 10 µM; 190,000 tested, 2.1% active; AID 1362; in the data active means inhibition above about 58%; tested in S. cerevisiae
Tb MetRS conf = confirmation of Trypanosoma brucei MetRS inhibitors; shares compounds with Tb MetRS inh; T. brucei MetRS enzyme, luminescence (ATP depletion); inhibition, % at 11.9 µM; 1,400 tested, 93% active; in the data active means inhibition above about 7%
Jurkat cytotox = kills Jurkat cells in T. brucei MetRS counterscreen; shares compounds with Tb MetRS inh; Jurkat cells viability, ATP luminescence; inhibition, % at 8.3 µM; 1,400 tested, 12% active; AID 624413; in the data active means inhibition above about 15%;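 further: 0% = vehicle and 100% = reference inhibitor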
TbMetRS FP orth = inhibits T. brucei methionyl tRNA synthetase in orthogonal FP test. 1,400 tested, 44% active. inhibition, % at 11.9 µM. shares compounds with Tb MetRS inh. purified T. brucei MetRS, fluorescence polarization; in the data active means inhibition above about 17%;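 further: 0% = vehicle wells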
* hit, by the source's call; / = no result given.

SMILES | MPTP block | GRIN3A LBD mod | CHOP inh | Tb MetRS inh | EBV gp42 block | WT yeast gro inh | Tb MetRS conf | Jurkat cytotox | TbMetRS FP orth
Nc1ncnc2c1ncn2[C@@H]1O[C@H](CNS(=O)(=O)c2ccc3c(c2)CCN(C(=O)C(F)(F)F)C3)[C@@H](O)[C@H]1O | 2 | 3 | / | 8.7* | / | / | 17* | 16* | 9
O=C(Nc1ccc(N2CCOCC2)cc1)c1ccc2nc(-c3ccco3)c(-c3ccco3)nc2c1 | 0 | -3 | 52 | 0 | -5 | 3 | / | / | /
Cc1ccc(C(C)C)c(OCCn2ccnc2C)c1 | 1 | -1 | / | -1 | / | / | / | / | /
CCOc1ccc(-c2nnn(CC(=O)Nc3cccc(OC)c3)n2)cc1OCC | 2 | -1 | 49 | -1 | -15 | 23 | / | / | /
O=C(CSc1nc2ccc(Cl)cc2[nH]1)NCc1ccco1 | 1 | 1 | -3 | 8.3* | -9 | -6 | 13* | 8 | 2
Cc1ccccc1OCCCCCNCCO | -2 | 0 | 31 | -1 | -12 | 18 | / | / | /
O=C(NCc1ccc2c(c1)OCO2)c1ccc(COc2cc(Cl)ccc2Cl)o1 | 9 | -8 | 54 | 8.1* | -1 | 49 | 15* | -2 | 10
c1ccc(OCCn2c(-c3ccco3)nc3ccccc32)cc1 | 1 | 2 | 11 | 0 | -14 | -7 | / | / | /
COc1ccc(/C(C#N)=C/c2cccnc2)cc1 | 0 | / | 40 | 6.1* | 2 | / | 15* | -1 | 8
CC(O)CNc1nc2ccccc2n1-c1ncnc2sc3c(c12)CCC3 (stereo not drawn) | 32 | -6 | 30 | 9.3* | 1 | 15 | 16* | 4 | 6
CSc1nncn1/N=C/c1ccc([N+](=O)[O-])cc1 | 1 | -1 | 8 | 0 | -13 | -20 | / | / | /
Cc1ccc(SCCC(=O)N/N=C/c2cccnc2)cc1 | 1 | -1 | 38 | 11* | -17 | -8 | 32* | 11 | 21*
O=C(Cn1c(CSc2ccccc2)nc2ccccc21)Nc1ccccc1 | / | / | 31 | / | 17 | / | / | / | /
O=C(NCCc1c[nH]c2ccccc12)c1cc2sccc2n1Cc1ccccc1 | 2 | 0 | 65 | -1 | 0 | 7 | / | / | /
C=CCNc1ncnc2c1[nH]c1ccc(C)cc12 | 44 | -8 | 22 | 11* | -14 | -5 | 22* | 14 | 12
CC(C)C(=O)N(c1ccc(F)cc1)C1C=CS(=O)(=O)C1 (stereo not drawn) | 0 | 1 | -18 | 0 | -8 | -9 | / | / | /
CC(C)CN1CCN(C(=O)COC(=O)c2ccc(S(C)(=O)=O)c([N+](=O)[O-])c2)CC1 | 0 | / | / | 0 | / | / | / | / | /
Nc1cc(Oc2ccc(Cl)cc2Cl)nc(N)n1 | 0 | 0 | / | 22* | / | / | 31* | -1 | 24*
NS(=O)(=O)c1ccc(CCNC(=O)CCCn2c(=O)[nH]c3ccc(Br)cc3c2=O)cc1 | 0 | 1 | 12 | 14* | -3 | 6 | 22* | -7 | 13
Nc1nnc(CC(=O)N/N=C/c2ccc(-c3ccc(F)cc3)o2)s1 | 3 | -2 | -9 | 6.4* | 2 | / | 2 | 6 | 1
Cc1cc(Nc2ccc([N+](=O)[O-])cc2)c2ccccc2n1 | 2 | -1 | / | 1 | / | / | / | / | /
Cc1cc2c3c(c1)C1(C(=O)N3C(C)(C)CC2C)C(C#N)=C(N)OC2=C1C(=O)CC(C)(C)C2 (stereo not drawn) | -5 | -1 | -14 | 0 | -5 | -11 | / | / | /
O=C(O)CCc1ccc(-c2ccc(Br)cc2)n1-c1ccc(O)cc1 | 1 | 1 | / | 5.7* | / | / | 16* | -6 | 7
Cc1ccc2[nH]cc(CCNC(=O)c3ccc4c(c3)OCO4)c2c1 | 0 | 1 | / | 0 | / | / | / | / | /
C=C1CCN(C(C)C(=O)OC)S(=O)(=O)c2ccccc21 (stereo not drawn) | 0 | 2 | -15 | 0 | -22 | / | / | / | /
SMILES | MPTP block | GRIN3A LBD mod | CHOP inh | Tb MetRS inh | EBV gp42 block | WT yeast gro inh | Tb MetRS conf | Jurkat cytotox | TbMetRS FP orth
O=C(CNC(=O)c1cccc(Br)c1)N/N=C/c1cccs1 | 1 | -1 | / | 6.0* | / | / | 20* | 3 | 2
Cc1cccc(OCC(=O)Nc2ccncc2)c1 | 21 | -1 | / | 0 | / | / | / | / | /
CN/N=C/c1ccc(C#N)cc1 | 1 | -17 | 2 | 0 | -13 | -2 | / | / | /
COc1cc(C2C(C#N)=C(N)Oc3cc(C)n(CC4CCCO4)c(=O)c32)cc2c1OCO2 (stereo not drawn) | 1 | 1 | 8 | 78* | -2 | -11 | 4 | 1 | 1
CCC(CC)C(=O)N1c2ccc(F)cc2CCC1C (stereo not drawn) | 2 | 0 | 52 | 0 | 0 | 17 | / | / | /
Cc1nc2c(ccc3nc(NC(=O)Cc4cccc5ccccc45)sc32)s1 | 1 | 3 | 53 | 0 | -17 | 53 | / | / | /
CCN(CC)c1ccc(/C=N/NC(=O)Cc2nnc(NC(=O)Nc3ccccc3)s2)cc1 | 8 | -2 | 6 | 8.4* | -66 | -4 | 9.2* | 3 | 5
COc1ccc(-n2cc(CN[C@H]3CCCCNC3=O)c(-c3cccc(F)c3)n2)cc1 | 1 | 0 | 19 | 0 | -14 | / | / | / | /
O=C(NCC(=O)N1CCN(C(=O)c2ccco2)CC1)c1cccc(Cl)c1 | 1 | 0 | / | -1 | / | / | / | / | /
COC1CCN(C(=O)c2ccc3oc(Cc4ccc(Cl)cc4)nc3c2)CC1 | -2 | -1 | / | 0 | / | / | / | / | /
COc1cc(CCC(=O)OCC(=O)Nc2ccc(F)c(F)c2)cc(OC)c1OC | 0 | -1 | / | 0 | / | / | / | / | /
CC(=O)C1=C(C)NC(SCC(=O)Nc2nccs2)=C(C#N)C1c1ccccc1Cl (stereo not drawn) | 2 | -8 | 26 | 0 | 5 | -5 | / | / | /
CCOc1ccc(S(=O)(=O)N(C)CC(=O)NCCN2CCOCC2)cc1 | 0 | -3 | / | -1 | / | / | / | / | /
Cc1cc(C)c(C)c(S(=O)(=O)Nc2cccc(-n3cnnn3)c2)c1C | 0 | -10 | / | 7.3* | / | / | 17* | 9 | 6
C=C(C)c1cccc(C(C)(C)NC(=O)Nc2ccc(OC)cc2)c1 | 7 | -2 | -1 | -1 | -11 | 8 | / | / | /
COc1ccc2[nH]c3c(NCCCOC(C)C)ncnc3c2c1 | 1 | / | / | 6.2* | / | / | 17* | 9 | 10
O=C(CSc1ncc(-c2ccccc2)[nH]1)Nc1cccc(O)c1 | 1 | 6 | 0 | 5.6* | -18 | 4 | 13* | 8 | 5
O=C(O)c1ccc(S(=O)(=O)/N=C2\C=C(Nc3ccccc3F)C(=O)c3ccccc32)cc1 | 6 | 4 | / | 9.2* | / | / | 15* | 91* | 6
O=c1cc(C=NNc2ccc([N+](=O)[O-])cc2)[nH]c(=O)[nH]1 | 0 | -3 | / | 0 | / | / | / | / | /
OC(COCc1cccs1)CN1CCN(c2cccc(C(F)(F)F)c2)CC1 (stereo not drawn) | 0 | -5 | 25 | 0 | -26 | 2 | / | / | /

Screens (PubChem BioAssay)
